TRPC4 agonist – activators of mouse TRPC4 channel, primary screen, Fluo4 calcium, HEK293 TRPC4beta/mu-opioid cells. Short transient receptor potential channel 4 (Mus musculus), Q9QUQ5. B-score at 10 µM. actives 0.49% (n = 310,000). Fluo4 calcium fluorescence; hits give high values;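 active means B-score above 5 SD of library B-scores, and initial fluorescence ratio not above library mean plus 5 SD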;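 further: positive B-score marks a calcium rise read as TRPC4 activation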
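system = HEK293 cells stably co-expressing mouse TRPC4beta and mu-opioid receptor | schedule = Fluo4 dye loading 45 min at room temperature, 110 s recording | measure = B-scored integrated calcium fluorescence ratio | signal = Fluo4 calcium-sensitive dye fluorescence, kinetic, 1 Hz baseline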
TRPC6 activator – mouse TRPC6 channel activators, primary screen, cell-based, HEK293, membrane potential dye. HEK293-TRPC6 membrane potential dye fluorescence; hits give high values. B-score at 10 µM. actives 0.13% (n = 310,000). AID 2550, 2010;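 active means B-score of the integrated fluorescence ratio above library mean plus 3 SD, and starting fluorescence ratio within library mean plus 5 SD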;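 further: higher score means more depolarization so channel activation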
Target sequence (Q61143 whole entry, looked up): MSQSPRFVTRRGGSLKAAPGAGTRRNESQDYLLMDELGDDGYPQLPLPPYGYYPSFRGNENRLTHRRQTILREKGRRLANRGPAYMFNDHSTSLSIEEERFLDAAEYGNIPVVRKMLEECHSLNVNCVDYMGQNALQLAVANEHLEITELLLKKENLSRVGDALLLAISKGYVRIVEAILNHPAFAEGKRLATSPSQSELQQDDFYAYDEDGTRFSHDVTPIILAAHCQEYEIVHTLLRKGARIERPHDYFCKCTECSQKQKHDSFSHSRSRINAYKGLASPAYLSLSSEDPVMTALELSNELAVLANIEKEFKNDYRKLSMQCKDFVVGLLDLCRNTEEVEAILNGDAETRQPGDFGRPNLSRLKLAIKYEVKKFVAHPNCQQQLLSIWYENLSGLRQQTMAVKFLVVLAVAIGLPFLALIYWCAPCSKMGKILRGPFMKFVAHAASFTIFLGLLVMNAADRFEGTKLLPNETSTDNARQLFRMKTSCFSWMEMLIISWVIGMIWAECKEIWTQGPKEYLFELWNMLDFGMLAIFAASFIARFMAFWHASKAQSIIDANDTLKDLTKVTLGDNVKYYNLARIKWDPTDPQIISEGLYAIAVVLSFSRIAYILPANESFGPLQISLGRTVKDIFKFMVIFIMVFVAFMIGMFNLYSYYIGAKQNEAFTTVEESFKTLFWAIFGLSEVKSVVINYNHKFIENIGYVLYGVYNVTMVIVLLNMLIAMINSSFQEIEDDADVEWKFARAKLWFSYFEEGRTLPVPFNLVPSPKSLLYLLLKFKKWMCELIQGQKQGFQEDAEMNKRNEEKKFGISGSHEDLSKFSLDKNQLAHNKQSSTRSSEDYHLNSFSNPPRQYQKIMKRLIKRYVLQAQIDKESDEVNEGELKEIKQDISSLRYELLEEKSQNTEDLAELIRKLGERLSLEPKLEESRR
TRPC6 inhibitor – mouse TRPC6 channel inhibitors, primary screen, cell-based, HEK293, membrane potential dye | Short transient receptor potential channel 6 (Mus musculus), Q61143 | ACh-evoked depolarization; hits give low values | B-score at 10 µM | actives 1.1% (n = 310,000) | AID 2553, 2010;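 active means B-score under library mean minus 3 SD, initial fluorescence not abnormally high, positive integrated signal ratio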;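 further: B-score derived from integrated fluorescence ratio over the kinetic read; more negative B-score means stronger inhibition of depolarization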
TRPC4 potent – positive allosteric modulators of TRPC4, primary screen, cell-based, mouse TRPC4beta, HEK293 mu-opioid, Fluo-4 calcium | AID 2227, 2009 | DAMGO EC20, Fluo-4 Ca2+ flux; hits give high values | actives 0.42% (n = 310,000) | B-score at 10 µM | Short transient receptor potential channel 4 (Mus musculus), Q9QUQ5;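 active means B-score of calcium response area above 5 SD of library B-scores, with initial fluorescence ratio within 5 SD of library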;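 further: B-score of integrated fluorescence ratio over time as area under calcium response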
TRPC4 block – inhibitors of mouse TRPC4 channel, primary screen, Fluo4 calcium, HEK293 TRPC4beta/mu-opioid cells. B-score at 10 µM. DAMGO-evoked Fluo4 calcium flux; hits give low values. actives 0.39% (n = 300,000). Short transient receptor potential channel 4 (Mus musculus), Q9QUQ5;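 active means B-score over 3 SD under the library average, no early fluorescence shift, positive overall ratio signal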
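Test system – stable TRPC4beta/mu-opioid receptor HEK293 cells · Probe or stimulus – DAMGO, a submaximal dose followed by a maximal one · Dosing – one concentration per compound · Signal – Fluo4 calcium fluorescence by kinetic imaging, 5 s 1 Hz baseline · Evaluation – per-well B score of integrated baseline-normalized Fluo4 ratio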
An asterisk follows results filed as active; i = inactive. Most compounds without a hit are left out; they make up all but 2.3% or so of the library.

SMILES | TRPC4 agonist | TRPC6 activator | TRPC6 inhibitor | TRPC4 potent | TRPC4 block
COc1ccc(-c2c(C)[nH]n3c(=O)c(Cc4ccccc4)c(C)nc23)cc1 | i | i | i | i | -6*
COc1ccc(-c2cc(=O)oc3c(C)c(OCC(=O)NCCCn4ccnc4)ccc23)cc1 | i | i | i | i | i
COc1ccc(-n2c(SC(C)C(=O)Nc3ccc(NC(C)=O)cc3)nc3ccccc3c2=O)cc1OC (stereo not given) | i | i | i | i | i
O=C(c1ccc2c3c(cccc13)CC2)C1CCCN(Cc2cccnc2)C1 (stereo not given) | 81* | i | i | i | i
COC(=O)Nc1cc(C)nc2ccccc12 | i | i | i | i | i
O=C(CCC1CCCCC1)NCCN1C2=NC[C@H](Cc3ccccc3)N2C[C@H]1Cc1ccc(O)cc1 | i | i | i | i | i
Cn1ncc(Cl)c1C(=O)N1CCN(S(=O)(=O)c2ccc(Cl)s2)CC1 | i | i | i | i | i
CCOC(=O)c1c(CC(C)C)csc1N | i | i | i | i | -6*
CC(C)(c1ccccc1)c1ccc(OCC(O)CNC2CCN(Cc3ccccc3)CC2)cc1 (stereo not given) | 92* | i | i | i | i
Cn1c(N)c(S(=O)(=O)N2CCN(c3ccccc3F)CC2)c(=O)n(C)c1=O | i | i | i | i | i
COC(=O)c1ccccc1NC(=O)c1cnn2cccnc12 | i | i | i | 54* | i
O=C(CCN1C(=O)/C(=C/c2ccc3c(c2)OCO3)SC1=S)Nc1cccc(C(=O)O)c1 | i | i | i | i | i
COC(=O)c1cccc(Oc2nc3c(c(=O)n(C)c(=O)n3C)n2Cc2ccc(C)cc2)c1 | i | i | i | i | -6*
O=c1c2cc(Cl)ccc2nc(-c2ccc(Cl)c(Cl)c2)n1O | 237* | i | i | i | i
O=c1[nH]c(C2CCCN(S(=O)(=O)c3ccccc3)C2)nc2c1nnn2Cc1ccccc1Br (stereo not given) | i | i | i | 10* | i
Cc1sc2ncnc(NCC(C)(C)N3CCOCC3)c2c1C | 162* | i | i | i | i
Cc1ccc(C(=O)CSc2nc(O)cc(=O)[nH]2)cc1C | i | i | i | i | i
Cc1cccc(N(Cc2cc3ccccc3[nH]c2=O)S(=O)(=O)c2ccccc2)c1 | i | i | i | i | i
COCCn1c(SCC(=O)Nc2ccc(S(=O)(=O)N3CCOCC3)cc2)nc2ccccc21 | i | i | i | 31* | i
Cc1ccc(-c2cn(-c3ccc(SC(F)F)cc3)c3[n+]2CCC3)cc1 | i | i | i | i | i
CCN1CCN(C(=O)CCc2nnc3ccc(N4CCC5(CC4)OCCO5)nn23)CC1 | i | i | i | i | i
COc1cccc(C(CNC(=O)C(c2ccccc2)c2ccccc2)N(C)C)c1 (stereo not given) | i | i | i | i | -6*
Cc1ccc2nc3c(cc(C(=O)NCc4ccco4)c(=N)n3C3CCCC3)c(=O)n2c1 | i | i | i | i | i
CN1CCN(c2nc(-c3cccnc3)nc3scc(-c4ccccc4)c23)CC1 | 64* | i | i | i | -7*
COc1ccc(C(=O)O)cc1S(=O)(=O)N(C)CCc1ccccn1 | 46* | i | i | i | i
SMILES | TRPC4 agonist | TRPC6 activator | TRPC6 inhibitor | TRPC4 potent | TRPC4 block
COc1cc(C)c(CN2CCC(n3nccc3NC(=O)C3CC3)CC2)cc1C | i | i | i | i | i
Cc1cccn2c(=O)c(/C=N/O)c(N3CCCC3)nc12 | i | i | i | i | -8*
Cn1c(-c2c(N)n(CCCc3ccccc3)c3nc4ccccc4nc23)nc2ccccc21 | i | i | i | i | i
COc1ccc(-c2csc(N(CCCN(C)C)C(=O)c3ccc(Br)cc3)n2)cc1 | i | i | i | i | i
COc1ccc(C(CCNCc2ccc(N(C)C)cc2)c2ccccc2)cc1 (stereo not given) | 104* | i | i | i | i
C=CCN(C)CC/C=C1\c2ccccc2CSc2ccccc21 | i | i | i | i | -5*
Nc1ccc(-c2nc3c(ccc4ccccc43)[nH]2)cc1 | i | i | -9.51* | i | i
CCOC(=O)C1(CC2CCCCO2)CCN(Cc2c(C)cc(C)cc2-n2cccn2)CC1 (stereo not given) | 106* | i | i | i | i
COc1ccc(NC(=O)C2CCCN(S(=O)(=O)c3ccc4c(c3)CC(C)N4C(C)=O)C2)cc1 (stereo not given) | i | i | i | i | i
COc1ccc(/C=C/CN2CCC(Oc3ccc(C(=O)N4CCCCC4)cc3)CC2)cc1 | i | i | i | i | i
c1ccc(-c2nc3nc4ccccc4nc3n2Cc2ccco2)cc1 | i | i | i | i | i
COc1ccc(OCCNC(=O)C(c2ccccc2)c2ccccc2)cc1 | i | i | i | i | i
CCCCN(CC)CCCNC(=O)c1cc2c(=O)[nH]c3ccccc3c2s1 | i | i | i | i | i
Cc1nnc(Sc2cc(NCCCO)c([N+](=O)[O-])c3nonc23)s1 | i | i | i | i | -6*
CC1=CC(=O)C(C(C)C)=C/C1=N/OS(=O)(=O)c1ccccc1 | i | i | i | 21* | i
Cc1ccc(Nc2ccc(S(=O)(=O)N3CCOCC3)cc2[N+](=O)[O-])cc1C | i | i | i | 18* | i
CCOC(=O)C1(CC2CCCCO2)CCN(Cc2cc(F)ccc2-n2cccn2)CC1 (stereo not given) | 91* | i | i | i | i
CCCn1c(N2CCN(C)CC2)nc2c1c(=O)[nH]c(=O)n2C | i | i | i | i | i
O=c1[nH]ncc(NCCc2ccccc2)c1Cl | i | i | i | i | i
NC(CCCCc1ccccc1)c1cccc2ccccc12 (stereo not given) | i | i | -7.88* | i | i
COc1ccc(-n2c(-c3ccccc3)cc3c2CCCC3=O)cc1 | i | i | i | i | i
Cc1ccc(S(=O)(=O)Nc2cccc(C(=O)NCC(c3ccco3)N3CCCC3)c2)cc1F (stereo not given) | 53* | i | i | i | -6*
COCC(=O)NC1CC2CCCC(C1)N2Cc1ccccc1 (stereo not given) | i | i | i | i | i
Cc1nc2c(C)cccc2c2c1CCS2 | i | i | i | i | i
COCCN1CCN(C(=O)c2cc(COc3ccc(F)cc3F)on2)CC1 | i | i | i | i | i
CN1CCN(CCOc2cccc(Cl)c2)CC1 | i | i | i | 14* | i
CCCCNc1nc(-c2ccccc2)c(C(=O)OCC)cc1C#N | i | i | i | i | -6*
CC1CC(C)CN(CCCNC(=O)C2CCCN(c3ncnc4c3nc3n4CCCCC3)C2)C1 (stereo not given) | i | i | i | 18* | i

Assay outcomes: PubChem BioAssay, Johns Hopkins Ion Channel Center
